# Reference: ChEMBL document CHEMBL5705899 (Biochem J, 2014)
# Active and inactive are the calls of the source. The calls are words filed in the database; no cut-off is given here.
# Key:
# [1] = target: Eukaryotic translation initiation factor 2-alpha kinase 3 (Homo sapiens) (UniProt Q9NZJ5); assay: Inhibition of recombinant human N-terminal GST-tagged EIF2AK3 (536 to 1116 residues) expressed in Escherichia coli assessed as remaining activity at 1 uM using MBP as substrate incubated for 30 mins in presence of [gamma-33P]ATP by filter binding method relative to control
# [2] = tested on: RAC-beta serine/threonine-protein kinase (Homo sapiens), P31751 [S474D]; assay: (§1) Inhibition of recombinant human N-terminal His6-tagged PKBbeta S474D mutant (120 to 481 residues) expressed in baculovirus infected Sf21 cells assessed as remaining activity at 1 uM using crosstide peptide as substrate incubated for 30 mins in presence of [gamma-33P]ATP by filter binding method relative to control
# Sequence of RAC-beta serine/threonine-protein kinase (Homo sapiens), P31751 [S474D] (P31751 whole entry S474D, the tested form may be a part): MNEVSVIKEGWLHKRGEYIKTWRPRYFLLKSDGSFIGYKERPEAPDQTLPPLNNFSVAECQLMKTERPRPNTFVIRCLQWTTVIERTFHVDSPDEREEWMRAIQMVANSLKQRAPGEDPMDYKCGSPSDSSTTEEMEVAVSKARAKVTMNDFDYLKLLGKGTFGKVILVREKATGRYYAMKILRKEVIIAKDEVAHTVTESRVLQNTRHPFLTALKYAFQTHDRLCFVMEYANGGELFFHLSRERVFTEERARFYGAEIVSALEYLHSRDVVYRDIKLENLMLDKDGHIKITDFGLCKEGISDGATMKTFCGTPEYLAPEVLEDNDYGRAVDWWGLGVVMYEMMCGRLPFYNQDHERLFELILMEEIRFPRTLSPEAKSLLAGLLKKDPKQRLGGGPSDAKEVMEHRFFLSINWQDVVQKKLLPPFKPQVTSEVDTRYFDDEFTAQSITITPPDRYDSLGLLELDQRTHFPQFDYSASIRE
# [3] = target: Homeodomain-interacting protein kinase 1 (Homo sapiens) (UniProt Q86Z02); assay: Inhibition of recombinant human N-terminal GST-tagged HIPK1 (158 to 555 residues) expressed in Escherichia coli assessed as remaining activity at 1 uM using MBP as substrate incubated for 30 mins in presence of [gamma-33P]ATP by filter binding method relative to control
# [4] = target: LKB1-STRAD-MO25 complex (Homo sapiens) (UniProt Q15831+Q7RTN6+Q9Y376); assay: as §1, with “LKB1 (1” for “PKBbeta S474D mutant (120”, “433 residues)/MO25 (1 to 341 residues)/STRAD (1 to 431” for “481”, “LSNLYHQGKFLQTFCGSPLYRRR” for “crosstide peptide”
# [5] = target: Serine/threonine-protein kinase PAK 4 (Homo sapiens) (UniProt O96013); assay: Inhibition of recombinant human N-terminal GST-tagged PAK4 (2 to 519 residues) expressed in Escherichia coli assessed as remaining activity at 1 uM using RRRLSFAEPG as substrate incubated for 30 mins in presence of [gamma-33P]ATP by filter binding method relative to control
# Sequence of Serine/threonine-protein kinase PAK 4 (Homo sapiens) (O96013 whole entry, looked up, the tested form may be a part): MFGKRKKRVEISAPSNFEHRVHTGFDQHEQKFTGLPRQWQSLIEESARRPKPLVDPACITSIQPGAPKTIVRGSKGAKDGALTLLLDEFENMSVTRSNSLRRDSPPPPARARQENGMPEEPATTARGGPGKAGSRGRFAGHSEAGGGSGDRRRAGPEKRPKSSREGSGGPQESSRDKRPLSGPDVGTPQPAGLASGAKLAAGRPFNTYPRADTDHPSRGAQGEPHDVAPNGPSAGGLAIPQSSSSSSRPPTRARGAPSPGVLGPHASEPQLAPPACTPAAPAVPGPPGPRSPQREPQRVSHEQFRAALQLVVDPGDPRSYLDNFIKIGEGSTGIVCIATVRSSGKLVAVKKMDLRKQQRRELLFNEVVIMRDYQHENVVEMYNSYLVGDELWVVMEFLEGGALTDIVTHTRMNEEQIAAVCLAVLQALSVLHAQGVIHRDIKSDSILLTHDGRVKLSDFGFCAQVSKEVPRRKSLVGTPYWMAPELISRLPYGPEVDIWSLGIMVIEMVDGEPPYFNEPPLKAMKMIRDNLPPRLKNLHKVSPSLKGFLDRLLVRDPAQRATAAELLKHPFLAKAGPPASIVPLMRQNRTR
# [6] = target: Protein kinase C zeta type (Homo sapiens) (UniProt Q05513); assay: Inhibition of recombinant human N-terminal His6-tagged PKCzeta (2 to 592 residues) expressed in baculovirus infected Sf21 cells assessed as remaining activity at 1 uM using ERMRPRKRQGSVRRV as substrate incubated for 30 mins in presence of [gamma-33P]ATP by filter binding method relative to control
# [7] = target: Fibroblast growth factor receptor 1 (Homo sapiens) (UniProt P11362); assay: Inhibition of recombinant human N-terminal His6-tagged FGFR1 (400 to 820 residues) expressed in baculovirus infected Sf21 cells assessed as remaining activity at 1 uM using Poly(Glu,Tyr) as substrate incubated for 30 mins in presence of [gamma-33P]ATP by filter binding method relative to control
# Sequence of Fibroblast growth factor receptor 1 (Homo sapiens) (P11362 22-822 limits assumed): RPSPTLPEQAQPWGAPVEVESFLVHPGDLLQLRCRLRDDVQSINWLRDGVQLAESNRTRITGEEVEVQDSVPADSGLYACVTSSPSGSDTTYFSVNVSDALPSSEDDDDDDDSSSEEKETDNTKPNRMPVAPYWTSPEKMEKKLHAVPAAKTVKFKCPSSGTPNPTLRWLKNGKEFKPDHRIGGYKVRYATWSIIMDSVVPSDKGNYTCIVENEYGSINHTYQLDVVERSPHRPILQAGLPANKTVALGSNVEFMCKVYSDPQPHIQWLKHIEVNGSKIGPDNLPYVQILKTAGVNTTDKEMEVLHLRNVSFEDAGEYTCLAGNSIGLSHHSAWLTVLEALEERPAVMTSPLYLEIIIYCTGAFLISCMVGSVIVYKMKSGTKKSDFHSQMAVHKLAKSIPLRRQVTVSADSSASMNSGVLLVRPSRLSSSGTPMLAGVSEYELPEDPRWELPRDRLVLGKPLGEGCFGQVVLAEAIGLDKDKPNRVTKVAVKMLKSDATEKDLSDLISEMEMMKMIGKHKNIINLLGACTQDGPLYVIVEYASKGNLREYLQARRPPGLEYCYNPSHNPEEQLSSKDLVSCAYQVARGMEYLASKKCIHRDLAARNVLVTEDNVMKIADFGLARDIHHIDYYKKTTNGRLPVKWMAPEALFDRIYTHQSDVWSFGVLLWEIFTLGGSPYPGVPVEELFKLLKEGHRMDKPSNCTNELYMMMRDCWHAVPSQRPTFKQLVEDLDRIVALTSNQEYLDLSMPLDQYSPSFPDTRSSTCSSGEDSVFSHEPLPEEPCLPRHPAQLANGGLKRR
# [8] = target: Ephrin type-A receptor 4 (Homo sapiens) (UniProt P54764); assay: Inhibition of recombinant human N-terminal GST-tagged EPHA4 (570 to 986 residues) expressed in Escherichia coli assessed as remaining activity at 1 uM using Poly (Glu,Tyr) as substrate incubated for 30 mins in presence of [gamma-33P]ATP by filter binding method relative to control
# [9] = target: Tau-tubulin kinase 2 (Homo sapiens) (UniProt Q6IQ55); assay: Inhibition of recombinant human TTBK2 (1 to 450 residues) expressed in baculovirus infected Sf21 cells assessed as remaining activity at 1 uM using RRKDLHDDEEDEAMSITA as substrate incubated for 30 mins in presence of [gamma-33P]ATP by filter binding method relative to control
# [10] = target: Tyrosine-protein kinase Lyn (Homo sapiens) (UniProt P07948); assay: Inhibition of human LYN at 1 uM using polyEY as substrate in presence of 33P-ATP by ProQinase assay
# [11] = target: Fibroblast growth factor receptor 1 (Homo sapiens) (UniProt P11362); assay: Inhibition of human FGFR1 at 1 uM using polyEy as substrate in presence of 33P-ATP by ProQinase assay
# [12] = target: Tyrosine-protein kinase ZAP-70 (Homo sapiens) (UniProt P43403); assay: Inhibition of human ZAP70 at 1 uM using polyEY as substrate in presence of 33P-ATP by ProQinase assay
# Sequence of Tyrosine-protein kinase ZAP-70 (Homo sapiens) (P43403 whole entry): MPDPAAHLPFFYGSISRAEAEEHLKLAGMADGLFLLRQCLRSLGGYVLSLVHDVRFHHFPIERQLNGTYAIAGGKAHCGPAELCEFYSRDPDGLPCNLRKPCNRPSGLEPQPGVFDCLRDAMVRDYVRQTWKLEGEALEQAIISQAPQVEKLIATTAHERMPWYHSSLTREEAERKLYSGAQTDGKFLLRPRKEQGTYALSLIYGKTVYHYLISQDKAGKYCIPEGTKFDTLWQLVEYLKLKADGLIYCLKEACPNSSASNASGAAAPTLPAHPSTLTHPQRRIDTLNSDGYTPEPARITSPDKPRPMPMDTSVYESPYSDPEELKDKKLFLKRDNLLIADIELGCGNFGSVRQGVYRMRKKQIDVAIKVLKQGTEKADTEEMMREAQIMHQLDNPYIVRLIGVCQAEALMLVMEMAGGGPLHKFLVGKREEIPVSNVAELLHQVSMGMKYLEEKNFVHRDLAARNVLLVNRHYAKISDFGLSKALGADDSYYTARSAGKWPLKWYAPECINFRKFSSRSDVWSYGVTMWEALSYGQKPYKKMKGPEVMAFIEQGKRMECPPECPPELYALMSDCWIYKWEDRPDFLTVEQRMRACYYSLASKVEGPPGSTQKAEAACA
# [13] = target: Platelet-derived growth factor receptor alpha (Homo sapiens) (UniProt P16234); assay: Inhibition of human PDGFRalpha at 1 uM using Poly(Ala,Glu,Lys,Tyr) as substrate in presence of 33P-ATP by ProQinase assay
# Sequence of Platelet-derived growth factor receptor alpha (Homo sapiens) (P16234 whole entry): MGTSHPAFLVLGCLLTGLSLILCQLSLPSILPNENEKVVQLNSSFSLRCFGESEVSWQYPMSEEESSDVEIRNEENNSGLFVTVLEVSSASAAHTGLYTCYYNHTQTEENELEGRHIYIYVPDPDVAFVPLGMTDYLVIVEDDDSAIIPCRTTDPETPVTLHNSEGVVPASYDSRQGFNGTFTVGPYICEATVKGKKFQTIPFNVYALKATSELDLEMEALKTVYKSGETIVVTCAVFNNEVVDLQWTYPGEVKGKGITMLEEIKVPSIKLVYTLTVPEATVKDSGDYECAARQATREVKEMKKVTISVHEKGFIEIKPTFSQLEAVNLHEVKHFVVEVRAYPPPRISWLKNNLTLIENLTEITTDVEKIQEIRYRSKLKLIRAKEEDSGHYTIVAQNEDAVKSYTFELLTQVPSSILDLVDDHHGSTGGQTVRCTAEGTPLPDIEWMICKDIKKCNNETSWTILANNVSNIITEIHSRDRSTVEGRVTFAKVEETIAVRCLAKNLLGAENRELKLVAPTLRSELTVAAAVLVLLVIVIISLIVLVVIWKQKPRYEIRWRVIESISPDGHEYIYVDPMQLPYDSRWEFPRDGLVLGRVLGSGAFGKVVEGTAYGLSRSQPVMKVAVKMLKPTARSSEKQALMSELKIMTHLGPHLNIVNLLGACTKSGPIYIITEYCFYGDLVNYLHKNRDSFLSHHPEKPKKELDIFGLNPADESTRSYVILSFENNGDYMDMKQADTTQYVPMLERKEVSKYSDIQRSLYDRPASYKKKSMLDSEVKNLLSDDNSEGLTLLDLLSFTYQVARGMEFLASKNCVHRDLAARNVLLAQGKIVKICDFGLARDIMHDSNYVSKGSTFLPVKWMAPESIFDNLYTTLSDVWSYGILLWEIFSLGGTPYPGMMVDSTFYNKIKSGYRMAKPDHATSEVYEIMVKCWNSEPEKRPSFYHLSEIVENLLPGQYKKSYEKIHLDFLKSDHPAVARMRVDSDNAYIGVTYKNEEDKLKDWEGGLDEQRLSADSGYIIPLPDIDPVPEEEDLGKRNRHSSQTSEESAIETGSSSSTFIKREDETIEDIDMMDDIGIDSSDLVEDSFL
# [14] = target: Mitogen-activated protein kinase kinase kinase 14 (Homo sapiens) (UniProt Q99558); assay: Inhibition of human NIK at 1 uM using RBER-CHKtide as substrate in presence of 33P-ATP by ProQinase assay
# [15] = target: Serine/threonine-protein kinase N2 (Homo sapiens) (UniProt Q16513); assay: Inhibition of human PRK2 at 1 uM using RBER-CHKtide as substrate in presence of 33P-ATP by ProQinase assay
# [16] = target: Mitogen-activated protein kinase 10 (Homo sapiens) (UniProt P53779); assay: Inhibition of human JNK3 at 1 uM using ATF2 as substrate in presence of 33P-ATP by ProQinase assay
# [17] = target: LIM domain kinase 1 (Homo sapiens) (UniProt P53667); assay: Inhibition of human LIMK1 at 1 uM using CFL2 as substrate in presence of 33P-ATP by ProQinase assay
# [18] = target: Myosin light chain kinase (Homo sapiens) (UniProt Q32MK0); assay: Inhibition of human MYLK3 at 1 uM using RB-S6P as substrate in presence of 33P-ATP by ProQinase assay
# Sequence of Myosin light chain kinase (Homo sapiens) (Q32MK0 whole entry): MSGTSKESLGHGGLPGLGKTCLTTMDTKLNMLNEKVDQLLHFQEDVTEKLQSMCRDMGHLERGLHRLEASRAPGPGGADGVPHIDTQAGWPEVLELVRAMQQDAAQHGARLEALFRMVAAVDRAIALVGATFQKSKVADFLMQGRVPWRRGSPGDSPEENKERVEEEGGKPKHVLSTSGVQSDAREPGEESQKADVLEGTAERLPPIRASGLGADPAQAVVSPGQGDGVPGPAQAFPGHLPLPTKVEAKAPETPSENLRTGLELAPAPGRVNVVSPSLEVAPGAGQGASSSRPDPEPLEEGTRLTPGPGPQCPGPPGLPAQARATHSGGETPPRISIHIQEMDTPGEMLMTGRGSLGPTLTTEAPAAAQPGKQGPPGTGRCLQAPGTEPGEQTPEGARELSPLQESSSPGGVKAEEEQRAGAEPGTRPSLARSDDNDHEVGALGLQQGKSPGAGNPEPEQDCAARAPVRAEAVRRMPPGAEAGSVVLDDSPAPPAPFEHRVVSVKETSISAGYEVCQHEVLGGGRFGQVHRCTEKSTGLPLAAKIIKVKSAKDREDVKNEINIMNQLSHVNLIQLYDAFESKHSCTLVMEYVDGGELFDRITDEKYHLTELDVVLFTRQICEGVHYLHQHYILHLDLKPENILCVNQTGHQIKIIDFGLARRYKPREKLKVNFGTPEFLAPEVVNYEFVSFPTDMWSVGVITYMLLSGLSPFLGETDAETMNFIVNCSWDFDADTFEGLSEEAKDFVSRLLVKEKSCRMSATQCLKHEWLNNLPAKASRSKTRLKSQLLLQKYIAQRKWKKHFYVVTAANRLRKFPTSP
# [19] = target: Serine/threonine-protein kinase tousled-like 1 (Homo sapiens) (UniProt Q9UKI8); assay: Inhibition of human TLK1 at 1 uM using RB-CTF as substrate in presence of 33P-ATP by ProQinase assay
# [20] = target: cGMP-dependent protein kinase 2 (Homo sapiens) (UniProt Q13237); assay: Inhibition of human PRKG2 at 1 uM using RBER-GSK3 as substrate in presence of 33P-ATP by ProQinase assay
# [21] = target: Mitogen-activated protein kinase 14 (Homo sapiens) (UniProt Q16539); assay: Inhibition of human p38alpha at 1 uM using ATF2 as substrate in presence of 33P-ATP by ProQinase assay
# Sequence of Mitogen-activated protein kinase 14 (Homo sapiens) (Q16539 whole entry, the tested form may be a part): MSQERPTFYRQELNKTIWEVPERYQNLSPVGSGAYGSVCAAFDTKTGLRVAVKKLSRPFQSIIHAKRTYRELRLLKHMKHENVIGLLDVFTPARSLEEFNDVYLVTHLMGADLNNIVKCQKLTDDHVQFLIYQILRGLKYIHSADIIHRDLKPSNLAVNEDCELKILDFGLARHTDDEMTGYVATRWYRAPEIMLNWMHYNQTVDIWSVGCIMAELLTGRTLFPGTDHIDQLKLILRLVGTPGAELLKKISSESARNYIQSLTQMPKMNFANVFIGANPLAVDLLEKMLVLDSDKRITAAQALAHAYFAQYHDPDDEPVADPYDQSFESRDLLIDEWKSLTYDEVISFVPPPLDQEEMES
# [22] = target: Phosphatidylinositol 4-phosphate 3-kinase C2 domain-containing subunit alpha (Homo sapiens, UniProt O00443); assay: Inhibition of human PIK3C2A using PIP2/PS as substrate by ADP-Glo assay
# [23] = tested on: U2OS; assay: Inhibition of PI3K in human U2OS cells expressing FLAG-tagged SGK3 assessed as reduction in AKT phosphorylation at T308 residues at 0.01 to 1 uM 1 hr by immunoblot analysis; assay type: cell-based; details: dose 0.01-1 µM
# How it was run: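 Flp-In T-REx U2OS cells were grown in McCoy medium with 10% FBS. Expression of C-terminally FLAG-tagged full-length SGK3 was induced with 0.01 mg/ml doxycycline for 24 h. Cells were treated with inhibitor for 1 h and lysed in phosphatase-inhibitor buffer. Lysates were cleared at 16000 g for 10 min at 4°C, protein was measured by Bradford, and phosphorylation was read by immunoblot with ECL detection.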
smiles,measurement,setting,value
CC(C)(O)CNc1ncc(-c2ccnc(Nc3ccnc(Cl)c3)n2)c(CC2CC2)n1,Activity,[1],125%
same,Activity,[2],123%
same,Activity,[3],108%
same,Activity,[4],106%
same,Activity,[5],103%
same,Activity,[6],103%
same,Activity,[7],95%
same,Activity,[8],93%
same,Activity,[9],88%
same,inhibition,[10],inactive
same,inhibition,[11],inactive
same,inhibition,[12],inactive
same,inhibition,[13],inactive
same,inhibition,[14],inactive
same,inhibition,[15],inactive
same,inhibition,[16],inactive
same,inhibition,[17],inactive
same,inhibition,[18],inactive
same,inhibition,[19],inactive
same,inhibition,[20],inactive
same,inhibition,[21],inactive
same,IC50,[22],> 10 µM
same,inhibition,[23],inactive
